The results in this text go back to PubChem BioAssay AID743061 (The Scripps Research Institute Molecular Screening Center, 2013).

Structures are written as SMILES.

The inhibition is the drop in the measured response relative to a control, in per cent.

This assay has as its target Methionine--tRNA ligase, mitochondrial (Homo sapiens) (UniProt Q96GW9). The assay is described as follows: inhibitors of human mitochondrial MetRS, late-stage follow-up, selectivity assay for T. brucei MetRS inhibitor project, biochemical, radioactivity, round 1 (AID 743061).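 Also: 0% = DMSO with full reaction and 100% = DMSO wells lacking tRNA.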 The settings on record: recombinant human mtMetRS, [3H]Met tRNA charging, at 10 µM, stronger effect = higher value. In short, it runs like this: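 System: human mitochondrial MetRS enzyme / Buffer or medium: pH 8.0 reaction buffer containing 2.5 mM ATP / Probe or stimulus: 240 nM [3H]methionine with bulk E. coli tRNA acceptor / Doses: 10 and 1 µM / Times: 15 min compound–enzyme preincubation, then 1 h reaction at room temperature / Detection: scintillation counts of TCA-precipitated charged tRNA on filters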
With `Cc1ccc(C(=O)NCCc2nc3ccccc3[nH]2)cc1[N+](=O)[O-]`, the inhibition is 7.36%.

As for `O=C(CCC(=O)Nc1cccc([N+](=O)[O-])c1)NN=Cc1cccs1`, the inhibition was -14.1%.

With `O=C(C(=O)N1CCOCC1)c1cn(CC(=O)N2CCCc3ccccc32)c2ccccc12`, the inhibition came out at 3.68%.

Take `Cc1cccc2[nH]c(C3CCCN(C(=O)c4cccc5cccnc45)C3)nc12` (stereo not given): the inhibition worked out at 2.39%.

With `C[C@H](O)[C@@H]1C(=O)N2CCc3c([nH]c4ccccc34)[C@@H]2C[C@@H]1N(C)Cc1ccc2c(c1)OCO2`, the inhibition stood at 24.8%.

Take `O=C(CC(=O)Nc1cccc(Cl)c1)NN=Cc1ccccc1`: the inhibition is 9.82%.

For `COc1ccc2[nH]c3nc(SCC(=O)Nc4ccc5c(c4)OCO5)nnc3c2c1`, the inhibition is 24.5%.

`Cc1[nH]c2ccc(Br)cc2c(=O)c1CN1CCCCCC1`: the inhibition is -11%.

For `O=C(NCCc1nc2ccccc2[nH]1)c1ccc(Cl)cc1Cl`, the inhibition turned out to be 48.7%.

For the compound `CCN(CC)C(=O)C(=O)c1cn(CC(=O)Nc2cccc(C(F)(F)F)c2)c2ccccc12`, the inhibition turned out to be 40.8%.

With `O=C(Cn1cc(C(=O)COc2ccccc2)c2ccccc21)Nc1cccc(C(F)(F)F)c1`, the inhibition is 3.08%.

With `CCO[C@H]1OC(C(=O)NCc2nc3ccccc3[nH]2)=C[C@@H](c2ccc(Br)cc2)[C@@H]1CCCO`, the inhibition was 11.7%.

Regarding `O=C(NCCc1nc2ccccc2[nH]1)c1c(F)cccc1F`, the inhibition is 0.73%.

With `CC1Cc2ccccc2N1C(=O)Cn1cc(C(=O)C(=O)N2CCOCC2)c2ccccc21` (stereo not given), the inhibition turned out to be 7.77%.

Regarding `O=C1CC(SCc2nc3ccccc3[nH]2)C(=O)N1c1cccc(Cl)c1` (stereo not given), the inhibition is -0.68%.

On to `COCCc1nc2ccc(C(=O)NCCc3nc4ccc(OC)cc4[nH]3)cc2o1`, for which the inhibition came out at 0.45%.

With `CCc1ccc2c(c1)c1nnc(SCC(=O)Nc3ccc4c(c3)OCO4)nc1n2C`, the inhibition was 5.87%.

Turning to `Clc1ccc(OCCSCc2nc3ccccc3[nH]2)cc1`, the inhibition is -5.52%.

For the compound `Cn1c(CCNC(=O)c2ccc(Cl)cc2)nc2ccccc21`, the inhibition worked out at 12.5%.

Turning to `CCO[C@@H]1OC(C(=O)NCc2nc3ccccc3[nH]2)=C[C@H](c2ccc(Br)cc2)[C@H]1CCCO`, the inhibition is -6.53%.

With `COc1ccc(CCN(C(=O)c2cccc(F)c2)C2CC(=O)N(c3ccc(Br)cc3)C2=O)cc1` (stereo not given), the inhibition turned out to be 4.36%.

For `O=C(C[C@H]1C(=O)N(Cc2ccccc2)C[C@@H]1c1ccc(Br)cc1)Nc1ccc(Br)cc1`, the inhibition is -8.54%.

As for `CCN(CC)C(=O)C(=O)c1cn(CC(=O)Nc2cccc(OC)c2)c2ccccc12`, the inhibition was 17.3%.

As for `O=C(NCc1nc2ccccc2[nH]1)C1=C[C@@H](c2ccc(Br)cc2)C[C@@H](OCCCCO)O1`, the inhibition came out at 29%.

On to `COc1ccc(OCC(O)CNC(=O)Nc2ccc(Cl)cc2)cc1` (stereo not given), for which the inhibition was found to be 0.31%.

Turning to `O=C(Cn1cc(C(=O)c2ccco2)c2ccccc21)Nc1cccc(C(F)(F)F)c1`, the inhibition is 19.7%.

`COc1ccc(NC(=O)C2CC(=O)n3c(nc4ccccc43)N2)cc1` (stereo not given): the inhibition is -2.5%.

With `O=C(NCc1nc2ccccc2[nH]1)C1=C[C@H](c2csc3ccccc23)C[C@H](OCCCCO)O1`, the inhibition is 2.21%.

`COc1cccc(NC(=O)C2CC(=O)n3c(nc4ccccc43)N2)c1` (stereo not given): the inhibition turned out to be 9.79%.

As for `Cc1cccc2[nH]c(CCN(C)C(=O)c3cccc(C4CCNC4)c3)nc12` (stereo not given), the inhibition was -5.77%.

As to `O=C(CSC1CC(=O)N(c2cccc(Cl)c2)C1=O)Nc1ccc(Br)cc1` (stereo not given), the inhibition was 1.19%.

For `CC(C)c1nc2ccc(C(=O)N(C)CCc3nc4ccc(F)cc4[nH]3)cc2o1`, the inhibition worked out at 0.38%.

On to `O=C1CC(N(CCc2ccccc2)C(=S)Nc2ccccc2)C(=O)N1c1ccc(Br)cc1` (stereo not given), for which the inhibition came to 25.6%.

As for `CCCCn1c(CCNC(=O)c2ccc(F)cc2)nc2ccccc21`, the inhibition turned out to be 5.87%.

Turning to `CC(C)(C)[C@H]1C=C(C(=O)NCc2nc3ccccc3[nH]2)O[C@@H](OCc2ccc(CO)cc2)C1`, the inhibition was found to be 10.3%.
